Results: ChEMBL document CHEMBL4689842, “EUbOPEN Chemogenomics Library wave 1” (2021)

Tested on: U2OS
Experiment: Multiplex assay against U2OS
Type: toxicity, cell-based
Settings: human
Procedure, shortened: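 Imaging took place on a CQ1 microscope at 37°C and 5% CO2 once compound had been added to live cells stained at seeding with Hoechst33342, BioTracker Green Microtubule Cytoskeleton Dye, MitoTracker Red and Annexin V Alexa Fluor 680. CellPathfinder machine-learning gating classed cells as Hoechst high-intensity objects or normal cells, classed normal cells as having healthy, pyknosed or fragmented nuclei, and classed pyknosed cells as mitotic or apoptotic. Tubulin, mitochondrial-mass and membrane-permeability phenotypes are per cents of the healthy-nucleus cells.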

[1] = 12 h, 1 µM, compound concentration 1 uM, replicate 1
[2] = 12 h, 1 µM, compound concentration 1 uM, replicate 2
[3] = 12 h, 10 µM, compound concentration 10 uM, replicate 1
[4] = 12 h, 10 µM, compound concentration 10 uM, replicate 2
[5] = 24 h, 1 µM, compound concentration 1 uM, replicate 1
[6] = 24 h, 1 µM, compound concentration 1 uM, replicate 2
[7] = 24 h, 10 µM, compound concentration 10 uM, replicate 1
[8] = 24 h, 10 µM, compound concentration 10 uM, replicate 2
[9] = 48 h, 1 µM, compound concentration 1 uM, replicate 1
[10] = 48 h, 1 µM, compound concentration 1 uM, replicate 2
[11] = 48 h, 10 µM, compound concentration 10 uM, replicate 1
[12] = 48 h, 10 µM, compound concentration 10 uM, replicate 2

N#Cc1cccc(C(=O)Nc2cc(-c3ccccc3)nn2-c2ccccc2)c1
Population Apoptotic (%) [1]: 33%
Population Fragmented Nuclei (%) [1]: 14%
Population Healthy Nuclei (%) [1]: 73%
Population Hoechst High Intensity Objects (%) [1]: 9%
Population Membrane Permeable-Phenotype (%) [1]: 2%
Population Mitotic Cells (%) [1]: 66%
Population Normal (%) [1]: 90%
Population Pyknosed Nuclei (%) [1]: 12%
Population Tubulin-Different-Phenotype (%) [1]: 13%
Total Cell Count [1]: 109
Population Apoptotic (%) [2]: 16%
Population Fragmented Nuclei (%) [2]: 5%
Population Healthy Nuclei (%) [2]: 84%
Population Hoechst High Intensity Objects (%) [2]: 3%
Population Membrane Permeable-Phenotype (%) [2]: 6%
Population Mitochondria Different-Phenotype (%) [2]: 8%
Population Mitotic Cells (%) [2]: 83%
Population Normal (%) [2]: 96%
Population Pyknosed Nuclei (%) [2]: 10%
Population Tubulin-Different-Phenotype (%) [2]: 16%
Total Cell Count [2]: 59
Population Apoptotic (%) [3]: 50%
Population Fragmented Nuclei (%) [3]: 14%
Population Healthy Nuclei (%) [3]: 69%
Population Hoechst High Intensity Objects (%) [3]: 6%
Population Membrane Permeable-Phenotype (%) [3]: 22%
Population Mitochondria Different-Phenotype (%) [3]: 86%
Population Mitotic Cells (%) [3]: 50%
Population Normal (%) [3]: 93%
Population Pyknosed Nuclei (%) [3]: 15%
Population Tubulin-Different-Phenotype (%) [3]: 100%
Total Cell Count [3]: 121
Population Apoptotic (%) [4]: 45%
Population Fragmented Nuclei (%) [4]: 9%
Population Healthy Nuclei (%) [4]: 60%
Population Hoechst High Intensity Objects (%) [4]: 9%
Population Membrane Permeable-Phenotype (%) [4]: 15%
Population Mitochondria Different-Phenotype (%) [4]: 84%
Population Mitotic Cells (%) [4]: 55%
Population Normal (%) [4]: 90%
Population Pyknosed Nuclei (%) [4]: 30%
Population Tubulin-Different-Phenotype (%) [4]: 97%
Total Cell Count [4]: 72
Population Apoptotic (%) [5]: 23%
Population Fragmented Nuclei (%) [5]: 13%
Population Healthy Nuclei (%) [5]: 76%
Population Hoechst High Intensity Objects (%) [5]: 11%
Population Mitochondria Different-Phenotype (%) [5]: 5%
Population Mitotic Cells (%) [5]: 76%
Population Normal (%) [5]: 88%
Population Tubulin-Different-Phenotype (%) [5]: 3%
Total Cell Count [5]: 137
Population Apoptotic (%) [6]: 14%
Population Fragmented Nuclei (%) [6]: 3%
Population Healthy Nuclei (%) [6]: 86%
Population Hoechst High Intensity Objects (%) [6]: 4%
Population Membrane Permeable-Phenotype (%) [6]: 1%
Population Mitochondria Different-Phenotype (%) [6]: 8%
Population Mitotic Cells (%) [6]: 85%
Population Normal (%) [6]: 95%
Population Pyknosed Nuclei (%) [6]: 10%
Population Tubulin-Different-Phenotype (%) [6]: 7%
Total Cell Count [6]: 68
Population Apoptotic (%) [7]: 35%
Population Fragmented Nuclei (%) [7]: 19%
Population Healthy Nuclei (%) [7]: 55%
Population Hoechst High Intensity Objects (%) [7]: 8%
Population Membrane Permeable-Phenotype (%) [7]: 33%
Population Mitochondria Different-Phenotype (%) [7]: 78%
Population Mitotic Cells (%) [7]: 64%
Population Normal (%) [7]: 91%
Population Pyknosed Nuclei (%) [7]: 25%
Population Tubulin-Different-Phenotype (%) [7]: 98%
Total Cell Count [7]: 119
Population Apoptotic (%) [8]: 42%
Population Fragmented Nuclei (%) [8]: 9%
Population Healthy Nuclei (%) [8]: 67%
Population Hoechst High Intensity Objects (%) [8]: 6%
Population Membrane Permeable-Phenotype (%) [8]: 30%
Population Mitochondria Different-Phenotype (%) [8]: 71%
Population Mitotic Cells (%) [8]: 57%
Population Normal (%) [8]: 93%
Population Pyknosed Nuclei (%) [8]: 22%
Population Tubulin-Different-Phenotype (%) [8]: 95%
Total Cell Count [8]: 66
Population Apoptotic (%) [9]: 38%
Population Fragmented Nuclei (%) [9]: 10%
Population Healthy Nuclei (%) [9]: 82%
Population Hoechst High Intensity Objects (%) [9]: 5%
Population Membrane Permeable-Phenotype (%) [9]: 2%
Population Mitochondria Different-Phenotype (%) [9]: 2%
Population Mitotic Cells (%) [9]: 61%
Population Normal (%) [9]: 94%
Population Pyknosed Nuclei (%) [9]: 7%
Population Tubulin-Different-Phenotype (%) [9]: 4%
Total Cell Count [9]: 190
Population Apoptotic (%) [10]: 20%
Population Fragmented Nuclei (%) [10]: 3%
Population Healthy Nuclei (%) [10]: 86%
Population Hoechst High Intensity Objects (%) [10]: 4%
Population Membrane Permeable-Phenotype (%) [10]: 4%
Population Mitochondria Different-Phenotype (%) [10]: 13%
Population Mitotic Cells (%) [10]: 80%
Population Normal (%) [10]: 95%
Population Pyknosed Nuclei (%) [10]: 10%
Population Tubulin-Different-Phenotype (%) [10]: 9%
Total Cell Count [10]: 98
Population Apoptotic (%) [11]: 59%
Population Fragmented Nuclei (%) [11]: 17%
Population Healthy Nuclei (%) [11]: 58%
Population Hoechst High Intensity Objects (%) [11]: 10%
Population Membrane Permeable-Phenotype (%) [11]: 32%
Population Mitochondria Different-Phenotype (%) [11]: 67%
Population Mitotic Cells (%) [11]: 40%
Population Normal (%) [11]: 89%
Population Pyknosed Nuclei (%) [11]: 24%
Population Tubulin-Different-Phenotype (%) [11]: 100%
Total Cell Count [11]: 123
Population Apoptotic (%) [12]: 55%
Population Fragmented Nuclei (%) [12]: 13%
Population Healthy Nuclei (%) [12]: 60%
Population Hoechst High Intensity Objects (%) [12]: 11%
Population Membrane Permeable-Phenotype (%) [12]: 52%
Population Mitochondria Different-Phenotype (%) [12]: 42%
Population Mitotic Cells (%) [12]: 44%
Population Normal (%) [12]: 88%
Population Pyknosed Nuclei (%) [12]: 26%
Population Tubulin-Different-Phenotype (%) [12]: 97%
Total Cell Count [12]: 78
